According to ChEMBL document CHEMBL4808255, “Design, synthesis, and target identification of new hypoxia-inducible factor 1 (HIF-1) inhibitors containing 1-alkyl-1H-pyrazole-3-carboxamide moiety” (Bioorg Med Chem, 2021):
Active and inactive are the calls of the source. The calls are words filed in the database; no cut-off is given here.

How the values were obtained:
[1] = target: T1, Hypoxia-inducible factor 1-alpha (Homo sapiens, UniProt Q16665); experiment: Inhibition of hypoxia-induced HIF1 alpha transcriptional activity in human HeLa cells transfected with luciferase reporter containing of HRE assessed as reduction in luciferase activity incubated for 1 hrs under normoxic condition followed by incubation under hypoxic condition for 24 hrs by luciferase reporter gene assay; assay type: cell-based
[2] = target: ATP synthase F(1) complex subunit beta, mitochondrial (Homo sapiens) (UniProt P06576); experiment: Competitive binding affinity to ATP5B in human HeLa cell mitochondrial fraction in presence of KUSC-5051 by LC-MS/MS analysis; conditions: Mitochondria
How it was run: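 HeLa S3 lysate fractionated into debris (1 mg/mL), mitochondrial (0.8 mg/mL) and cytosol (0.6 mg/mL) fractions. Fractions incubated with DMSO or 300 μM competitor, with or without 30 μM photoaffinity probe, 1 h at 37 °C, then UV 365 nm for 30 min. Click labeling, NeutrAvidin enrichment, SDS-PAGE. The ~60 kDa band was trypsin-digested 12 h at 37 °C for LC-MS/MS, with confirmation by anti-ATP5B western blot.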

[3] = Drug localization in mitochondria of human HeLa cells at 1 uM incubated for 3 hrs by MitoTracker Red CMXRos and Hoechst 33342 staining based assay; assay type: ADME
How it was run: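 HeLa cells exposed 3 h to 1 μM BODIPY-FL fluorescent probe. MitoTracker Red CMXRos (100 nM) and Hoechst 33342 (10 μM) added, then cells fixed and imaged by fluorescence microscopy.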

[4] = target: T1, Hypoxia-inducible factor 1-alpha; experiment: Inhibition of hypoxia-induced HIF1 alpha transcriptional activity in human HeLa cells assessed as HIF1alpha protein level incubated for 1 hrs under normoxic condition followed by incubation under hypoxic condition for 24 hrs by Western blotting analysis; assay type: cell-based; conditions: time 25.0 hrs
[5] = target: T1, Hypoxia-inducible factor 1-alpha; experiment: Inhibition of hypoxia-induced HIF1 alpha transcriptional activity in human HeLa cells at 3 uM incubated for 1 hrs under normoxic condition followed by incubation under hypoxic condition for 24 hrs by quantitative RT-PCR analysis; assay type: cell-based; conditions: time 25.0 hrs
[6] = target: T1, Hypoxia-inducible factor 1-alpha; experiment: Inhibition of hypoxia-induced HIF1 alpha transcriptional activity in human HeLa cells assessed as reduction in CA9 mRNA level at 3 uM incubated for 1 hrs under normoxic condition followed by incubation under hypoxic condition for 24 hrs by quantitative RT-PCR analysis; assay type: cell-based; conditions: time 25.0 hrs
[7] = target: T1, Hypoxia-inducible factor 1-alpha; experiment: Inhibition of hypoxia-induced HIF1 alpha transcriptional activity in human HeLa cells assessed as reduction in VEGF mRNA level at 3 uM incubated for 1 hrs under normoxic condition followed by incubation under hypoxic condition for 24 hrs by quantitative RT-PCR analysis; assay type: cell-based; conditions: time 25.0 hrs
[8] = target: ATP synthase F(1) complex catalytic subunit beta, mitochondrial (Bos taurus) (UniProt P00829); experiment: Inhibition of ATP5B in bovine heart mitochondrial solution assessed as complex V activity at 10 to 100 nM incubated for 2 hrs by spectrophotometry; conditions: Mitochondria, dose 10-100 nM
How it was run: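 Complex V activity measured in bovine heart mitochondria solution with ATP synthase. Compound at 10 and 100 nM; DMSO 1.0% vehicle; oligomycin 12.6 μM as positive control. Incubated 2 h at 25 °C, monitoring absorbance at 340 nm for NADH consumption. n = 3; representative of three experiments; Student's t-test.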

HeLa [9] = experiment: Inhibition of mitochondrial complex V in human HeLa cells assessed as reduction in oxygen consumption rate at 0.1 to 1 uM for 1.5 hrs cells pretreated with FCCP/antimycin A/rotenone by XF mito stress test assay; assay type: cell-based; conditions: dose 0.1-1 µM
How it was run: (§1)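 HeLa cells at 80–90% confluency equilibrated 1.5 h at 37 °C without CO₂. OCR recorded at baseline and after sequential injections: compound (0.1, 1, 10 μM) or oligomycin 0.5 μM, then FCCP 0.5 μM, then rotenone/antimycin A (0.5 μM each). Seahorse XF analyzer; n = 6, mean ± SEM.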

HeLa S3 = experiment: Cytotoxicity against human HeLa S3 cells assessed as reduction in cell viability incubated for 72 hrs by cell proliferation assay; assay type: functional, cell-based; conditions: HeLa S3, 72 h
How it was run: (§2)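 Cells seeded at 1.5 × 10³ per well and grown 24 h, then exposed to solvent or serial dilutions of test compound for 72 h. Viability read with Cell Counting Kit-8. Triplicate wells (n = 3); representative of two independent experiments.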

HT-1080 = experiment: Cytotoxicity against human HT-1080 cells assessed as reduction in cell viability incubated for 72 hrs by cell proliferation assay; assay type: functional, cell-based; conditions: HT-1080, 72 h; how it was run: as §2
HeLa [10] = experiment: Inhibition of mitochondrial complex V in human HeLa cells assessed as reduction in oxygen consumption rate at 0.1 to 1 uM for 1.5 hrs by XF mito stress test assay; assay type: cell-based; conditions: dose 0.1-1 µM; how it was run: as §1
[11] = target: ATP synthase F(1) complex catalytic subunit beta, mitochondrial (Bos taurus) (UniProt P00829); experiment: Inhibition of ATP5B in bovine heart mitochondrial solution assessed as complex V activity at 12.6 nM incubated for 2 hrs by spectrophotometry; conditions: Mitochondria
How it was run: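 Bovine heart mitochondria solution used as the ATP synthase (complex V) source. Compound was incubated 2 h at 25 °C with DMSO at 1.0%. Activity followed as consumption of supplemented NADH by absorbance at 340 nm on a spectrophotometer. Oligomycin was the positive control. n = 3; representative of three independent experiments; Student's t-test.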

IC50 [1] [µM]	SMILES	also measured
34	O=C(Nc1ccc(Br)cc1)c1ccn(Cn2ccnc2)n1	
18	O=C(Nc1ccc(Br)cc1)c1ccn(Cn2cc([N+](=O)[O-])cn2)n1	
18	O=C(Nc1ccc(C(F)(F)F)cc1)c1ccn(Cn2cc([N+](=O)[O-])cn2)n1	
28	O=C(Nc1ccc(F)cc1)c1ccn(Cn2cc([N+](=O)[O-])cn2)n1	
81	O=C(Nc1ccc(F)cc1F)c1ccn(Cn2cc([N+](=O)[O-])cn2)n1	
35	O=C(Nc1cccc(Br)c1)c1ccn(Cn2cc([N+](=O)[O-])cn2)n1	
5.5	CC(=O)Nc1cnn(Cn2ccc(C(=O)Nc3ccc(C(F)(F)F)cc3)n2)c1	
6.9	CC(C)C(=O)Nc1cnn(Cn2ccc(C(=O)Nc3ccc(C(F)(F)F)cc3)n2)c1	
45	O=C(Nc1ccccc1Br)c1ccn(Cn2cc([N+](=O)[O-])cn2)n1	
27	O=C(Nc1ccc(Br)cc1)c1ccn(Cn2ccc([N+](=O)[O-])c2)n1	
21	CC(C)c1ccc(NC(=O)c2ccn(Cn3cc([N+](=O)[O-])cn3)n2)cc1	

Continued, molecule first:

SMILES	IC50 [1] [µM]	also measured
CC(=O)Nc1cnn(Cn2ccc(C(=O)Nc3ccc(Br)cc3)n2)c1	14	
COc1ccc(NC(=O)c2ccn(Cn3cc([N+](=O)[O-])cn3)n2)cc1	> 100	
C#CCCCC1(CCC(=O)Nc2cnn(Cn3ccc(C(=O)Nc4ccc(C(F)(F)F)cc4)n3)c2)N=N1		Activity [2]: Active
O=C(Nc1ccc(Cl)cc1Cl)c1ccn(Cn2cc([N+](=O)[O-])cn2)n1	35	
CCCC(=O)Nc1cnn(Cn2ccc(C(=O)Nc3ccc(C(F)(F)F)cc3)n2)c1	1.8	
Nc1cnn(Cn2ccc(C(=O)Nc3ccc(Br)cc3)n2)c1	20	
O=C(Nc1cccc(C(F)(F)F)c1)c1ccn(Cn2cc([N+](=O)[O-])cn2)n1	33	
O=C(Nc1ccc(Br)cc1)c1ccn(Cn2cnc([N+](=O)[O-])c2)n1	58	
O=C(Nc1ccc(Cl)cc1)c1ccn(Cn2cc([N+](=O)[O-])cn2)n1	20	
Cc1cc(C)n2c1C=C1C=C(CCC(=O)Nc3cnn(Cn4ccc(C(=O)Nc5ccc(C(F)(F)F)cc5)n4)c3)C=[N+]1[B-]2(F)F		Drug uptake [3]: Active
O=C(Nc1ccccc1)c1ccn(Cn2cc([N+](=O)[O-])cn2)n1	> 100	
O=C(Nc1ccccc1O)c1ccn(Cn2cc([N+](=O)[O-])cn2)n1	> 100	
O=C(Nc1ccc(Cl)c(Cl)c1)c1ccn(Cn2cc([N+](=O)[O-])cn2)n1	13	
CCC(=O)Nc1cnn(Cn2ccc(C(=O)Nc3ccc(C(F)(F)F)cc3)n2)c1	1.2	inhibition [4]: Dose-Dependent Effect; inhibition [5]: Active; inhibition [6]: Active; inhibition [7]: Active; Activity [2]: Active; inhibition [8]: Active; inhibition (HeLa [9]): Active; IC50 (HeLa S3): 34.5 µM; IC50 (HT-1080): 0.6 µM; inhibition (HeLa [10]): Active
O=C(Cc1ccccc1)Nc1cnn(Cn2ccc(C(=O)Nc3ccc(C(F)(F)F)cc3)n2)c1	1.4	
CC[C@@H]1/C=C/C=C/C[C@H](C)[C@@H](O)[C@](C)(O)C(=O)[C@H](C)[C@@H](O)[C@H](C)C(=O)[C@H](C)[C@@H](O)[C@H](C)/C=C/C(=O)O[C@H]2[C@@H](C)[C@@H](CC1)O[C@@]1(CC[C@@H](C)[C@@H](C[C@@H](C)O)O1)[C@@H]2C		IC50 (HeLa S3): 5.3 µM; IC50 (HT-1080): < 0.1 µM; inhibition [11]: Active
CCCNc1cnn(Cn2ccc(C(=O)Nc3ccc(C(F)(F)F)cc3)n2)c1	1.2	
O=C(Nc1ccc(Br)cc1)c1ccn(Cn2cccn2)n1	66	
